Columns and labels:
Format in all cases: functional
Rattus norvegicus [1] = test: Antiallergic activity by rat passive cutaneous anaphylaxis (PCA) assay when administered perorally; value ranges between […]; details: po
Summary of the method: (§1)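 Rats were passively sensitized intradermally with diluted reaginic anti-ovalbumin serum 24 h before challenge. Compound was suspended in 1% acacia and dosed by oral feeding needle at 1 mL/kg. After 20-30 min, rats were challenged with 0.02 mg ovalbumin in 0.5 mL 2% Evans Blue. Blued areas were measured 30 min after challenge. Six rats per dose; ED50 is 50% area reduction from control, with 95% confidence limits.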

Rattus norvegicus [2] = test: Antiallergic activity by rat passive cutaneous anaphylaxis (PCA) assay when administered per orally; details: po; summary of the method: as §1
Rattus norvegicus [3] = test: Antiallergic activity by rat passive cutaneous anaphylaxis (PCA) assay when administered per orally;value ranges between (1.4-4.6.); details: po; summary of the method: as §1
Rattus norvegicus [4] = test: antiallergic activity by rat passive cutaneous anaphylaxis (PCA) assay when administered iv
Summary of the method: (§2)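 Male rats sensitized by id injection of diluted rat anti-ovalbumin reaginic serum (0.1 mL each side of shaved back). 24 h later, compound in saline was mixed with 5 mg ovalbumin in 0.5 mL 2% Evans Blue and given iv at 1 mL/kg. Blued-spot diameters were read 30 min later. Six rats per group; ED50 is 50% area reduction versus control, with 95% confidence limits.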

Rattus norvegicus [5] = test: Antiallergic activity by rat passive cutaneous anaphylaxis (PCA) assay when administered per orally;value ranges between (0.64-6.67).; details: po; summary of the method: as §1
Rattus norvegicus [6] = test: Antiallergic activity by rat passive cutaneous anaphylaxis (PCA) assay when administered iv;value ranges between (0.07-0.4.); summary of the method: as §2
Rattus norvegicus [7] = test: Antiallergic activity by rat passive cutaneous anaphylaxis (PCA) assay when administered per orally;value ranges between (0.15-0.94.); details: po; summary of the method: as §1
Rattus norvegicus [8] = test: Antiallergic activity by rat passive cutaneous anaphylaxis (PCA) assay when administered per orally;value ranges between (1.3-23).; details: po; summary of the method: as §1
Rattus norvegicus [9] = test: Antiallergic activity by rat passive cutaneous anaphylaxis (PCA) assay when administered iv;value ranges between (0.01-0.04.); summary of the method: as §2
Rattus norvegicus [10] = test: Antiallergic activity by rat passive cutaneous anaphylaxis (PCA) assay when administered per orally;value ranges between (0.7-1.6); details: po; summary of the method: as §1
Rattus norvegicus [11] = test: Antiallergic activity by rat passive cutaneous anaphylaxis (PCA) assay when administered per orally;value ranges between (4.67-21.77); details: po; summary of the method: as §1
Rattus norvegicus [12] = test: Antiallergic activity by rat passive cutaneous anaphylaxis (PCA) assay when administered iv.;value ranges between (0.04-0.3); summary of the method: as §2
Rattus norvegicus [13] = test: Antiallergic activity by rat passive cutaneous anaphylaxis (PCA) assay when administered perorally; value ranges between (0.4-2.3.); details: po; summary of the method: as §1
Rattus norvegicus [14] = test: Antiallergic activity by rat passive cutaneous anaphylaxis (PCA) assay when administered per orally;value ranges between (3.44-9.04); details: po; summary of the method: as §1
Rattus norvegicus [15] = test: Antiallergic activity by rat passive cutaneous anaphylaxis (PCA) assay when administered iv;value ranges between (0.07-1.70).; summary of the method: as §2
Rattus norvegicus [16] = test: Antiallergic activity by rat passive cutaneous anaphylaxis (PCA) assay when administered per orally;value ranges between( 0.4-3.0.); details: po; summary of the method: as §1
Rattus norvegicus [17] = test: Antiallergic activity by rat passive cutaneous anaphylaxis (PCA) assay when administered per orally;value ranges between (1.0-6.6).; details: po; summary of the method: as §1
Rattus norvegicus [18] = test: Antiallergic activity by rat passive cutaneous anaphylaxis (PCA) assay when administered perorally; details: po; summary of the method: as §1
Rattus norvegicus [19] = test: Antiallergic activity by rat passive cutaneous anaphylaxis (PCA) assay when administered per orally;value ranges between (1.0-4.8).; details: po; summary of the method: as §1
Rattus norvegicus [20] = test: Antiallergic activity by rat passive cutaneous anaphylaxis (PCA) assay when administered iv;value ranges between 0.23-2.24; summary of the method: as §2
Rattus norvegicus [21] = test: Antiallergic activity by rat passive cutaneous anaphylaxis (PCA) assay when administered per orally;value ranges between (0.18-1.48).; details: po; summary of the method: as §1
Rattus norvegicus [22] = test: Antiallergic activity by rat passive cutaneous anaphylaxis (PCA) assay when administered per orally;value ranges between (0.4-0.8.); details: po; summary of the method: as §1
Rattus norvegicus [23] = test: Antiallergic activity by rat passive cutaneous anaphylaxis (PCA) assay when administered perorally; value ranges between (1.3-3.3); details: po; summary of the method: as §1

CCOC(=O)C(=O)Nc1nc(-c2ccccc2O)cs1
ED50 (Rattus norvegicus [1]): 8.2 mg/kg

CCOC(=O)C(=O)Nc1nc(-c2ccc(OC)cc2O)cs1
ED50 (Rattus norvegicus [2]): ~1 mg/kg

NCCO.O=C(O)C(=O)Nc1nc(-c2ccc([N+](=O)[O-])cc2)cs1
ED50 (Rattus norvegicus [3]): 2.5 mg/kg

COc1cc(-c2csc(NC(=O)C(=O)O)n2)ccc1O.NCCO
ED50 (Rattus norvegicus [4]): < 0.1 mg/kg
ED50 (Rattus norvegicus [5]): 2.1 mg/kg

CC(=O)Nc1ccc(-c2csc(NC(=O)C(=O)O)n2)cc1
ED50 (Rattus norvegicus [6]): 0.16 mg/kg
ED50 (Rattus norvegicus [7]): 0.37 mg/kg

CCOC(=O)C(=O)Nc1nc(-c2ccc3c(c2)N(C(C)=O)c2ccccc2S3)cs1
ED50 (Rattus norvegicus [2]): > 10 mg/kg

CCOC(=O)C(=O)Nc1nc(-c2ccc(O)cc2)cs1
ED50 (Rattus norvegicus [2]): ~15 mg/kg

O=C(O)C(=O)Nc1nc(-c2ccc(O)cc2)cs1
ED50 (Rattus norvegicus [4]): ~0.1 mg/kg
ED50 (Rattus norvegicus [2]): > 3 mg/kg

CC(=O)N1c2ccccc2Sc2ccc(-c3csc(NC(=O)C(=O)O)n3)cc21.NCCO
ED50 (Rattus norvegicus [2]): ~10 mg/kg

COc1cc(OC)cc(-c2csc(NC(=O)C(=O)O)n2)c1
ED50 (Rattus norvegicus [4]): ~0.1 mg/kg
ED50 (Rattus norvegicus [2]): ~1 mg/kg

O=C(O)C(=O)Nc1ncc(-c2ccccc2)s1
ED50 (Rattus norvegicus [4]): ~0.3 mg/kg
ED50 (Rattus norvegicus [8]): 4.03 mg/kg

NC(=O)C(=O)Nc1nc(-c2ccc3c(c2)CCCC3)cs1
ED50 (Rattus norvegicus [2]): > 10 mg/kg

CCOC(=O)C(=O)Nc1nc(-c2ccc3oc(C)c(C)c(=O)c3c2)cs1
ED50 (Rattus norvegicus [2]): > 3 mg/kg

NCCO.O=C(O)C(=O)Nc1nc(-c2cccnc2)cs1
ED50 (Rattus norvegicus [2]): > 10 mg/kg

CCOC(=O)C(=O)Nc1nc(-c2cccc(O)c2)cs1
ED50 (Rattus norvegicus [2]): > 10 mg/kg

CCOC(=O)C(=O)Nc1nc(-c2c(C)cc(C)cc2O)cs1
ED50 (Rattus norvegicus [2]): ~10 mg/kg

NCCO.O=C(O)C(=O)Nc1nc(-c2ccc(O)c(O)c2)cs1
ED50 (Rattus norvegicus [4]): 0.08 mg/kg
ED50 (Rattus norvegicus [2]): 0.1 mg/kg

CN(C)c1ccc(-c2csc(NC(=O)C(=O)O)n2)cc1
ED50 (Rattus norvegicus [9]): 0.02 mg/kg
ED50 (Rattus norvegicus [10]): 1.1 mg/kg

CCOC(=O)C(=O)Nc1nc(-c2ccc(Sc3ccccc3)cc2)cs1
ED50 (Rattus norvegicus [2]): > 3 mg/kg

CCOC(=O)C(=O)Nc1nc(-c2ccc3c(c2)OCC(CN2CCCCC2)O3)cs1 (configuration not stated)
ED50 (Rattus norvegicus [2]): > 10 mg/kg

NCCO.NCCO.O=C(O)C(=O)Nc1ccc(-c2csc(NC(=O)C(=O)O)n2)cc1
ED50 (Rattus norvegicus [2]): > 10 mg/kg

CCOC(=O)C(=O)Nc1nc(-c2ccc([N+](=O)[O-])cc2)cs1
ED50 (Rattus norvegicus [2]): > 100 mg/kg

CCOC(=O)C(=O)Nc1nc(C)c(C)s1
ED50 (Rattus norvegicus [2]): > 10 mg/kg

CCOC(=O)C(=O)Nc1nc(-c2cc(OC)c(OC)c(OC)c2)cs1
ED50 (Rattus norvegicus [11]): 14.5 mg/kg

CCOC(=O)C(=O)Nc1ncc(-c2ccccc2)s1
ED50 (Rattus norvegicus [2]): ~10 mg/kg

CCOC(=O)C(=O)Nc1nc(-c2ccc3c(c2)OCCO3)cs1
ED50 (Rattus norvegicus [2]): > 10 mg/kg

NC(=O)C(=O)Nc1nc(-c2ccc3c(c2)OCCO3)cs1
ED50 (Rattus norvegicus [2]): > 30 mg/kg

CCOC(=O)C(=O)Nc1nc(-c2ccc(Oc3ccccc3)cc2)cs1
ED50 (Rattus norvegicus [2]): > 30 mg/kg

NCCO.O=C(O)C(=O)Nc1nc(-c2ccc(F)cc2)cs1
ED50 (Rattus norvegicus [12]): 0.11 mg/kg
ED50 (Rattus norvegicus [13]): 0.9 mg/kg

COc1cc(-c2csc(NC(=O)C(=O)O)n2)cc(OC)c1OC.NCCO
ED50 (Rattus norvegicus [4]): 1 mg/kg
ED50 (Rattus norvegicus [14]): 5.8 mg/kg

CN(C)c1cccc(-c2csc(NC(=O)C(=O)O)n2)c1.NCCO
ED50 (Rattus norvegicus [15]): 0.35 mg/kg
ED50 (Rattus norvegicus [16]): 1.7 mg/kg

CCOC(=O)C(=O)Nc1nc(-c2ccc(O)c(C(C)=O)c2)cs1
ED50 (Rattus norvegicus [17]): 2.6 mg/kg

NC(=O)C(=O)Nc1nc(-c2ccccc2)cs1
ED50 (Rattus norvegicus [18]): ~1 mg/kg

CCOC(=O)C(=O)Nc1nc(-c2ccc(O)c(C)c2)cs1
ED50 (Rattus norvegicus [19]): 2.2 mg/kg

CC(=O)c1cc(-c2csc(NC(=O)C(=O)O)n2)ccc1O.NCCO.NCCO
ED50 (Rattus norvegicus [20]): 0.71 mg/kg
ED50 (Rattus norvegicus [2]): ~1 mg/kg

CCOC(=O)C(=O)Nc1nc(-c2ccc(N3CCOCC3)cc2)cs1
ED50 (Rattus norvegicus [2]): > 100 mg/kg

CCOC(=O)C(=O)Nc1nc(-c2cc(OC)cc(OC)c2)cs1
ED50 (Rattus norvegicus [2]): ~10 mg/kg

Cc1sc(NC(=O)C(=O)O)nc1-c1ccc2c(c1)OCCO2
ED50 (Rattus norvegicus [21]): 0.5 mg/kg

CCOC(=O)C(=O)Nc1nc(-c2ccc(OC)c(OC)c2)cs1
ED50 (Rattus norvegicus [2]): ~3 mg/kg

CCOc1ccc(-c2csc(NC(=O)C(=O)O)n2)cc1.NCCO
ED50 (Rattus norvegicus [22]): 0.54 mg/kg

Cc1sc(NC(=O)C(=O)O)nc1-c1ccccc1.NCCO
ED50 (Rattus norvegicus [23]): 2.5 mg/kg

Source: ChEMBL document CHEMBL1122270, “N-(4-substituted-thiazolyl)oxamic acid derivatives, a new series of potent, orally active antiallergy agents” (1983)
